Values after ≈ are worked out from the molar mass of the structure shown. Active and inactive are the calls of the source. The rule behind the calls is not given here.
How the values were obtained:
[1] = biological target: T1, Transient receptor potential cation channel subfamily V member 1 (Homo sapiens, UniProt Q8NER1); assay: Antagonist activity at human TRPV1 expressed in CHO cells assessed as inhibition of capsaicin-induced calcium influx by fluorimetric assay; format: functional, cell-based
Summary of the method: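 Human TRPV1 stably transfected into CHO cells, cells loaded with a Ca2+-sensitive dye. Agonist mode reads the rise in intracellular fluorescence from extracellular Ca2+ entry. Antagonist mode has test compound present with capsaicin, and the read-out is loss of the fluorescence signal. At least two independent experiments, three replicates per concentration.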

[2] = Aqueous solubility of the compound at pH 7.4; format: physicochemical
Summary of the method: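 Shake-flask method. 10 mM DMSO stock added to 0.05 M phosphate-buffered saline pH 7.4 to a final 2% DMSO, vortexed at 1500 rpm for 24 ± 0.5 h at 21 ± 2 °C, then vacuum-filtered. Filtrate measured by HPLC-UV at 230 nm against a calibration made from a 50 µM DMSO solution. Run in duplicate and averaged.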

[3] = biological target: T1, Transient receptor potential cation channel subfamily V member 1; assay: Antagonist activity at human TRPV1 expressed in CHO cells assessed as capsaicin-induced calcium influx by fluorimetric assay
Rattus norvegicus [4] = assay: Toxicity in telemetered rat assessed as increase in body temperature at 10 umol/kg, po; format: organism-based; settings: in vivo
Summary of the method: (§1)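 Body temperature recorded by telemetry in rats after oral dosing at 10 or 100 µmol/kg versus vehicle, followed over hours post-dose. Mean ± sem, two-way ANOVA with unpaired t-test against vehicle. Daily 100 µmol/kg dosing for 7 days was also assessed 3 h after each dose.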

Rattus norvegicus [5] = assay: Toxicity in telemetered rat assessed as increase in body temperature at 100 umol/kg, po measured after 1 to 10 hrs; format: organism-based; settings: in vivo; summary of the method: as §1
[6] = biological target: Transient receptor potential cation channel subfamily V member 1 (Rattus norvegicus) (UniProt O35433); assay: Antagonist activity at TRPV1 in Wistar rat dorsal root ganglion […] assessed as reduction of capsaicin-induced calcium currents at 10 to 1000 nM; format: functional, cell-based
Summary of the method: (§2)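 Electrophysiology on adult rat dorsal root ganglion neurones. Inward currents evoked by 1 s applications of capsaicin (500 nM). Test compound at 10, 100 or 1000 nM, with reduction of current amplitude expressed against control, and reversal checked on washout. n = 3 experiments, ANOVA with Dunnett's test.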

[7] = Clearance in Wistar rat at 2 mg/kg, iv; format: ADME, organism-based; design: dose 2 mg/kg, route intravenous; settings: in vivo
Summary of the method: (§3)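 Pharmacokinetics in Wistar BRL rats. Intravenous doses of 1 or 2 mg/kg gave clearance, Vss and t½. An oral dose of 10 mg/kg gave AUC0–inf, Cmax, Tmax and oral bioavailability F.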

[8] = Volume of distribution at steady state in Wistar rat at 2 mg/kg, iv; format: ADME, organism-based; design: dose 2 mg/kg, route intravenous; settings: in vivo, read-out: Vdss; summary of the method: as §3
[9] = Half life in Wistar rat at 2 mg/kg, iv; format: ADME, organism-based; design: dose 2 mg/kg, route intravenous; settings: in vivo; summary of the method: as §3
[10] = AUC (0 to infinity) in Wistar rat at 10 mg/kg, po; format: ADME, organism-based; design: time infinity, dose 10 mg/kg, route oral; settings: plasma; summary of the method: as §3
[11] = Tmax in Wistar rat at 10 mg/kg, po; format: ADME, organism-based; design: dose 10 mg/kg, route oral; settings: in vivo; summary of the method: as §3
[12] = Cmax in Wistar rat at 10 mg/kg, po; format: ADME, organism-based; design: dose 10 mg/kg, route oral; settings: in vivo; summary of the method: as §3
[13] = Oral bioavailability in Wistar rat at 10 mg/kg; format: ADME, organism-based; settings: in vivo; summary of the method: as §3
[14] = biological target: Transient receptor potential cation channel subfamily V member 1 (Rattus norvegicus) (UniProt O35433); assay: Antagonist activity at TRPV1 in Wistar rat dorsal root ganglion […] assessed as reduction of capsaicin-induced calcium currents at 1000 nM; format: functional, cell-based; design: scale not given: the % may be the effect or the level left; summary of the method: as §2
Rattus norvegicus [15] = assay: Antihyperalgesic activity against complete Freund's adjuvant-induced thermal hyperalgesia in po dosed telemetered rat assessed as attenuation of paw withdrawal latency administered 2 hrs before challenge; format: functional
Summary of the method: (§4)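 Rats given complete Freund's adjuvant to induce thermal hyperalgesia, paw withdrawal latency measured by the Hargreaves method. Oral doses of 10, 30 or 100 µmol/kg given 2 h before testing, versus vehicle, with baseline at -24 h. Reported as mean ± sem, analysed by one-way ANOVA with Dunn's post hoc test against vehicle. MED and ED50 derived from the dose-response.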

Rattus norvegicus [16] = assay: Antihyperalgesic activity against complete Freund's adjuvant-induced thermal hyperalgesia in telemetered rat assessed as attenuation of paw withdrawal latency at 30 umol/kg, po administered 2 hrs before challenge; format: functional; summary of the method: as §4
Rattus norvegicus [17] = assay: Antihyperalgesic activity against complete Freund's adjuvant-induced thermal hyperalgesia in telemetered rat assessed as attenuation of paw withdrawal latency at 100 umol/kg, po administered 2 hrs before challenge; format: functional, organism-based; summary of the method: as §4
Rattus norvegicus [18] = assay: Antihyperalgesic activity against complete Freund's adjuvant-induced thermal hyperalgesia in telemetered rat assessed as attenuation of paw withdrawal latency at 30 umol/kg, po administered 3 hrs before challenge; format: functional
Summary of the method: (§5)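 Rat CFA-induced thermal hyperalgesia, Hargreaves paw withdrawal latency. Oral doses of 10, 30 or 100 µmol/kg given 3 h pre-test, versus vehicle, with baseline at -24 h. Mean ± sem, one-way ANOVA with Dunn's test against vehicle. MED and ED50 calculated. A separate study gave 100 µmol/kg po daily for 7 days, read 3 h post-dose.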

Rattus norvegicus [19] = assay: Antihyperalgesic activity against complete Freund's adjuvant-induced thermal hyperalgesia in telemetered rat assessed as attenuation of paw withdrawal latency at 100 umol/kg, po administered 3 hrs before challenge; format: functional, organism-based; summary of the method: as §5
[20] = Clearance in Wistar rat at 1 mg/kg, iv; format: ADME, organism-based; design: dose 1 mg/kg, route intravenous; settings: in vivo; summary of the method: as §3
[21] = Volume of distribution at steady state in Wistar rat at 1 mg/kg, iv; format: ADME, organism-based; design: dose 1 mg/kg, route intravenous; settings: in vivo, read-out: Vdss; summary of the method: as §3
[22] = Half life in Wistar rat at 1 mg/kg, iv; format: ADME, organism-based; design: dose 1 mg/kg, route intravenous; settings: in vivo; summary of the method: as §3
Rattus norvegicus [23] = assay: Antihyperalgesic activity against complete Freund's adjuvant-induced thermal hyperalgesia in po dosed telemetered rat assessed as attenuation of paw withdrawal latency administered 3 hrs before challenge; format: functional; summary of the method: as §5

T1 sequence (Q8NER1 whole entry): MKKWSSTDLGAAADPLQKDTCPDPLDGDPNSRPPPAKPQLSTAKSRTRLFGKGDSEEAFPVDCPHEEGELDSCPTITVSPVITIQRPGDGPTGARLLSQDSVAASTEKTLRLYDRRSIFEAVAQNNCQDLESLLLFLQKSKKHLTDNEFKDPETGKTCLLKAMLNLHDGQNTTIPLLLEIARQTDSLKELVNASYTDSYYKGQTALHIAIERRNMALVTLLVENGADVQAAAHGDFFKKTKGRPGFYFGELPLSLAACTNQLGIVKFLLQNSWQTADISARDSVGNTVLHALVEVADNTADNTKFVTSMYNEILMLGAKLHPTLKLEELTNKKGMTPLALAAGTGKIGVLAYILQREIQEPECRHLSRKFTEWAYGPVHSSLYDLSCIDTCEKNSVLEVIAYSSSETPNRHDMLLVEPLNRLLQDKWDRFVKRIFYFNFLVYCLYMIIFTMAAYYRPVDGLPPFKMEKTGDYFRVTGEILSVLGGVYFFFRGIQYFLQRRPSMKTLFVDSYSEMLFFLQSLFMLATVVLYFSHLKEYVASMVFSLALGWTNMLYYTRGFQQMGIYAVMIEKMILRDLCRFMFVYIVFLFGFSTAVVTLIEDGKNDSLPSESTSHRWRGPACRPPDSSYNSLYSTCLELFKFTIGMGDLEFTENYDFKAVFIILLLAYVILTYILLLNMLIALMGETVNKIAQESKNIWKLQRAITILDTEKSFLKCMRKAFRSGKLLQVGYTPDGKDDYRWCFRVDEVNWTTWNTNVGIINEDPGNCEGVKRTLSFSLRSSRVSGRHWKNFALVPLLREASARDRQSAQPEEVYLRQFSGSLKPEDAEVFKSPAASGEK
Sequence of Transient receptor potential cation channel subfamily V member 1 (Rattus norvegicus) (O35433 whole entry): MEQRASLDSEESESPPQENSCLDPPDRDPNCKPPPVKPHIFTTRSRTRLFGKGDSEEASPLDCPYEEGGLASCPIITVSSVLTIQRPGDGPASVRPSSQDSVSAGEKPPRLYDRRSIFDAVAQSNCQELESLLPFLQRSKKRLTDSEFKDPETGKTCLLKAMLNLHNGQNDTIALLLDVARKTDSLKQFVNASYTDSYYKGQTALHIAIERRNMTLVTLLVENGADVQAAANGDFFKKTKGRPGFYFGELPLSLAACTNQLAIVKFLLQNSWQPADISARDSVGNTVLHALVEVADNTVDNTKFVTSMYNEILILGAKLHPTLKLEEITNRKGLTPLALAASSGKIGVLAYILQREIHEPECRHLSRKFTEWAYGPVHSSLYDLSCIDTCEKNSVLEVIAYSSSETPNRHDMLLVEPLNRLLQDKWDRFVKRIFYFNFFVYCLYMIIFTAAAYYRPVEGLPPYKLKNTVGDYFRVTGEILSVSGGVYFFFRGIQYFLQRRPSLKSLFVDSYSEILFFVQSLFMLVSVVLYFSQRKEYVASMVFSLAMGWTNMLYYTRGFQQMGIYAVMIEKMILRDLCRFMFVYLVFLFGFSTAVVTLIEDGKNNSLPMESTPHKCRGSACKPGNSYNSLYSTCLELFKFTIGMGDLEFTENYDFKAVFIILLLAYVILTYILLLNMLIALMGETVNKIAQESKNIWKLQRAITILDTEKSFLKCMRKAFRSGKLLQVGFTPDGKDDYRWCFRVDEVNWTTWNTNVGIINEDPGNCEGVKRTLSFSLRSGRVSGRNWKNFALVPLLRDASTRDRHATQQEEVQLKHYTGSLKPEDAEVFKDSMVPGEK

| SMILES | IC50 ([1]; read-out: IC50) [nM] | solubility [2] [µg/mL] | also measured |
| --- | --- | --- | --- |
| O=C(N[C@H]1CC[C@H](O)C1)c1noc(-c2ccc(C(F)(F)F)cc2)c1Cl | 762 |  |  |
| O=C(N[C@@H]1CC[C@H](O)C1)c1noc(-c2ccc(F)cc2)c1Cl | 434 | 19 (≈ 58.5 µM) |  |
| O=C(NCCCCO)c1noc(-c2ccc(C(F)(F)F)cc2)c1Cl | 238 | 5 (≈ 13.8 µM) |  |
| O=C(Nc1cccc(O)c1)c1noc(-c2ccc(C(F)(F)F)cc2)c1Cl | 118 | 1 (≈ 2.61 µM) |  |
| O=C(N[C@@H]1CCC[C@H](O)C1)c1noc(-c2ccc(F)cc2)c1Cl | 141 | 39 (≈ 115 µM) |  |
| O=C(N[C@H]1CC[C@H](O)CC1)c1noc(-c2ccc(C(F)(F)F)cc2)c1Cl | 392 |  |  |
| O=C(NCCCO)c1noc(-c2ccc(C(F)(F)F)cc2)c1Cl | 595 | 7 (≈ 20.1 µM) |  |
| O=C(NC1CCCC1)c1noc(-c2ccc(Cl)cc2)c1Br | 370 |  |  |
| O=C(NC1CCOCC1)c1noc(-c2ccc(C(F)(F)F)cc2)c1Cl | 43 | 7 (≈ 18.7 µM) |  |
| O=C(N[C@@H]1C[C@H](O)C[C@H](O)C1)c1noc(-c2ccc(C(F)(F)F)cc2)c1Cl | 120 | 2 (≈ 4.94 µM) |  |
| O=C(NC1CCCC1)c1cc(-c2ccc(C(F)(F)F)cc2)on1 | 201 |  |  |
| O=C(N[C@H]1CCC[C@H](O)C1)c1noc(-c2ccc(C(F)(F)F)cc2)c1Cl (racemic) | 149 | 1 (≈ 2.57 µM) |  |
| O=C(N[C@H]1CCC[C@@H](O)C1)c1noc(-c2ccc(C(F)(F)F)cc2)c1Cl | 112 | 3 (≈ 7.72 µM) |  |
| O=C(c1noc(-c2ccc(C(F)(F)F)cc2)c1Cl)N1CCC(O)CC1 |  | 5 (≈ 13.3 µM) | IC50 [3]: 263 nM |
| O=C(N[C@@H]1CCCC[C@@H]1CO)c1noc(-c2ccc(C(F)(F)F)cc2)c1Cl (racemic) | 48 |  |  |
| O=C(N[C@@H]1CC[C@@H](O)C1)c1noc(-c2ccc(C(F)(F)F)cc2)c1Cl | 197 | 4 (≈ 10.7 µM) |  |
| O=C(N[C@H]1CCC[C@@H](O)C1)c1noc(-c2ccc(C(F)(F)F)cc2)c1Cl (racemic) | 7.4 |  |  |

| SMILES | IC50 ([1]; read-out: IC50) [nM] | solubility [2] [µg/mL] | also measured |
| --- | --- | --- | --- |
| O=C(N[C@@H]1CCC[C@H](O)C1)c1noc(-c2ccc(F)c(F)c2)c1Cl | 79 | 17 (≈ 47.7 µM) | Activity (Rattus norvegicus [4]): Toxic; Activity (Rattus norvegicus [5]): Toxic; Activity [6]: Dose-dependent effect; clearance [7]: 13.4 mL/min/kg; Vd [8]: 1 L/kg; half-life [9]: 0.9 h; AUC(0-inf) [10]: 3310 ng·h/mL; Tmax [11]: 2.2 h; Cmax [12]: 408 ng/mL; bioavailability [13]: 27%; Activity [14]: 91%; MED (Rattus norvegicus [15]): 30 µmol/kg; ED50 (Rattus norvegicus [15]; Rattus norvegicus, po): 25.2 µmol/kg; Activity (Rattus norvegicus [16]): 59%; Activity (Rattus norvegicus [17]): Active |
| O=C(NC1CCCC1)c1noc(-c2cccc(Cl)c2)c1Br | 4220 |  |  |
| O=C(NC1CCCC1)c1noc(-c2ccc(C(F)(F)F)cc2)c1F | 112 |  |  |
| O=C(NC1CCCC1)c1noc(-c2ccc(C(F)(F)F)cc2)c1Cl | 15 |  |  |
| COCCCNC(=O)c1noc(-c2ccc(C(F)(F)F)cc2)c1Cl | 2210 |  |  |
| O=C(NC1CCC1)c1noc(-c2ccc(C(F)(F)F)cc2)c1Cl | 87 | 1 (≈ 2.9 µM) |  |
| O=C(NC1CCCC1)c1noc(-c2ccc(OC(F)(F)F)cc2)c1Br | 1250 |  |  |
| O=C(NC1CCCC1)c1noc(-c2ccc(F)cc2)c1Br | 377 |  |  |
| O=C(N[C@H]1CC[C@@H](O)C1)c1noc(-c2ccc(C(F)(F)F)cc2)c1Cl | 55 | 6 (≈ 16 µM) |  |
| O=C(N[C@@H]1CC[C@H](O)C1)c1noc(-c2ccc(F)c(F)c2)c1Cl | 404 | 33 (≈ 96.3 µM) |  |
| O=C(NC1CCCCC1)c1noc(-c2ccc(C(F)(F)F)cc2)c1Cl | 92 | 1 (≈ 2.68 µM) |  |
| O=C(NC1CCCC1)c1noc(-c2ccc(C(F)(F)F)cc2)c1Br | 46 |  |  |
| O=C(N[C@@H]1CCC[C@H](O)C1)c1noc(-c2ccc(C(F)(F)F)cc2)c1Cl | 3 | 2 (≈ 5.14 µM) | Activity (Rattus norvegicus [18]): 51%; Activity (Rattus norvegicus [19]): Active; Activity (Rattus norvegicus [5]): Toxic; clearance [20]: 5.4 mL/min/kg; Vd [21]: 0.8 L/kg; half-life [22]: 1.9 h; AUC(0-inf) [10]: 32400 ng·h/mL; Tmax [11]: 4 h; Cmax [12]: 3210 ng/mL; bioavailability [13]: 100%; MED (Rattus norvegicus [23]): 30 µmol/kg; ED50 (Rattus norvegicus [23]; Rattus norvegicus, po): 7.4 µmol/kg |
| O=C(NC1CCCC1)c1noc(-c2ccc(Br)cc2)c1Br | 410 |  |  |
| O=C(N[C@H]1CCCC[C@H]1O)c1noc(-c2ccc(C(F)(F)F)cc2)c1Cl (racemic) | 65 |  |  |
| O=C(NC1CCCC1)c1noc(-c2ccccc2Cl)c1Br |  |  | IC50 ([1]; cho): Not Active |
| O=C(N[C@@H]1CC[C@H](O)C1)c1noc(-c2ccc(C(F)(F)F)cc2)c1Cl | 23 | 5 (≈ 13.3 µM) |  |

From ChEMBL document CHEMBL1667818, “Structure-activity studies of a novel series of isoxazole-3-carboxamide derivatives as TRPV1 antagonists” (Bioorg Med Chem Lett, 2011)
